Data taken from ChEMBL document CHEMBL5058577, “EUbOPEN Chemogenomics Library 2 (Multiplex)” (2022).

Tested on: Fibroblast
Assay: Multiplex assay against human fibroblast
Type: toxicity, cell-based
Summary of the method: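 Cells stained live at seeding with Hoechst33342, BioTracker Green Microtubule Cytoskeleton Dye, MitoTracker Red and Annexin V Alexa Fluor 680 were imaged on a CQ1 microscope at 37°C and 5% CO2 after compound addition. Their classification by CellPathfinder machine-learning gating ran from Hoechst high-intensity objects versus normal cells, to healthy, pyknosed or fragmented nuclei among normal cells, to mitotic or apoptotic among pyknosed cells. Tubulin, mitochondrial-mass and membrane-permeability phenotypes are per cents of healthy-nucleus cells.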

[1] = 12 h, 1 µM, compound concentration 1 uM, replicate 1
[2] = 12 h, 1 µM, compound concentration 1 uM, replicate 2
[3] = 12 h, 10 µM, compound concentration 10 uM, replicate 1
[4] = 12 h, 10 µM, compound concentration 10 uM, replicate 2
[5] = 24 h, 1 µM, compound concentration 1 uM, replicate 1
[6] = 24 h, 1 µM, compound concentration 1 uM, replicate 2
[7] = 24 h, 10 µM, compound concentration 10 uM, replicate 1
[8] = 24 h, 10 µM, compound concentration 10 uM, replicate 2
[9] = 48 h, 1 µM, compound concentration 1 uM, replicate 1
[10] = 48 h, 1 µM, compound concentration 1 uM, replicate 2
[11] = 48 h, 10 µM, compound concentration 10 uM, replicate 1
[12] = 48 h, 10 µM, compound concentration 10 uM, replicate 2

CSc1nc(NC2CCCC2)c([N+](=O)[O-])c(NC2CCCC2)n1 [GS-39783]
Population Apoptotic (%) [1]: 50%
Population Fragmented Nuclei (%) [1]: 16%
Population Healthy Nuclei (%) [1]: 66%
Population Hoechst High Intensity Objects (%) [1]: 3%
Population Membrane Permeable-Phenotype (%) [1]: 2%
Population Mitochondria Different-Phenotype (%) [1]: 6%
Population Mitotic Cells (%) [1]: 50%
Population Normal (%) [1]: 96%
Population Pyknosed Nuclei (%) [1]: 16%
Population Tubulin-Different-Phenotype (%) [1]: 29%
Total Cell Count [1]: 137
Population Apoptotic (%) [2]: 39%
Population Fragmented Nuclei (%) [2]: 28%
Population Healthy Nuclei (%) [2]: 46%
Population Hoechst High Intensity Objects (%) [2]: 5%
Population Membrane Permeable-Phenotype (%) [2]: 10%
Population Mitochondria Different-Phenotype (%) [2]: 10%
Population Mitotic Cells (%) [2]: 60%
Population Normal (%) [2]: 94%
Population Pyknosed Nuclei (%) [2]: 25%
Population Tubulin-Different-Phenotype (%) [2]: 57%
Total Cell Count [2]: 135
Population Apoptotic (%) [3]: 54%
Population Fragmented Nuclei (%) [3]: 16%
Population Healthy Nuclei (%) [3]: 62%
Population Hoechst High Intensity Objects (%) [3]: 5%
Population Membrane Permeable-Phenotype (%) [3]: 0%
Population Mitochondria Different-Phenotype (%) [3]: 5%
Population Mitotic Cells (%) [3]: 45%
Population Normal (%) [3]: 94%
Population Pyknosed Nuclei (%) [3]: 21%
Population Tubulin-Different-Phenotype (%) [3]: 39%
Total Cell Count [3]: 184
Population Apoptotic (%) [4]: 36%
Population Fragmented Nuclei (%) [4]: 25%
Population Healthy Nuclei (%) [4]: 52%
Population Hoechst High Intensity Objects (%) [4]: 6%
Population Membrane Permeable-Phenotype (%) [4]: 4%
Population Mitochondria Different-Phenotype (%) [4]: 16%
Population Mitotic Cells (%) [4]: 63%
Population Normal (%) [4]: 93%
Population Tubulin-Different-Phenotype (%) [4]: 70%
Total Cell Count [4]: 165
Population Apoptotic (%) [5]: 30%
Population Fragmented Nuclei (%) [5]: 12%
Population Healthy Nuclei (%) [5]: 69%
Population Hoechst High Intensity Objects (%) [5]: 2%
Population Membrane Permeable-Phenotype (%) [5]: 3%
Population Mitochondria Different-Phenotype (%) [5]: 4%
Population Mitotic Cells (%) [5]: 69%
Population Normal (%) [5]: 97%
Population Pyknosed Nuclei (%) [5]: 17%
Population Tubulin-Different-Phenotype (%) [5]: 27%
Total Cell Count [5]: 132
Population Apoptotic (%) [6]: 32%
Population Fragmented Nuclei (%) [6]: 31%
Population Healthy Nuclei (%) [6]: 44%
Population Membrane Permeable-Phenotype (%) [6]: 10%
Population Mitochondria Different-Phenotype (%) [6]: 12%
Population Mitotic Cells (%) [6]: 67%
Population Pyknosed Nuclei (%) [6]: 23%
Population Tubulin-Different-Phenotype (%) [6]: 60%
Total Cell Count [6]: 133
Population Apoptotic (%) [7]: 58%
Population Fragmented Nuclei (%) [7]: 17%
Population Healthy Nuclei (%) [7]: 65%
Population Hoechst High Intensity Objects (%) [7]: 2%
Population Membrane Permeable-Phenotype (%) [7]: 0%
Population Mitochondria Different-Phenotype (%) [7]: 4%
Population Mitotic Cells (%) [7]: 41%
Population Normal (%) [7]: 97%
Population Pyknosed Nuclei (%) [7]: 17%
Population Tubulin-Different-Phenotype (%) [7]: 33%
Total Cell Count [7]: 172
Population Apoptotic (%) [8]: 36%
Population Fragmented Nuclei (%) [8]: 25%
Population Healthy Nuclei (%) [8]: 52%
Population Hoechst High Intensity Objects (%) [8]: 7%
Population Membrane Permeable-Phenotype (%) [8]: 6%
Population Mitochondria Different-Phenotype (%) [8]: 10%
Population Mitotic Cells (%) [8]: 63%
Population Normal (%) [8]: 92%
Population Pyknosed Nuclei (%) [8]: 21%
Population Tubulin-Different-Phenotype (%) [8]: 57%
Total Cell Count [8]: 164
Population Apoptotic (%) [9]: 70%
Population Fragmented Nuclei (%) [9]: 22%
Population Healthy Nuclei (%) [9]: 69%
Population Hoechst High Intensity Objects (%) [9]: 4%
Population Membrane Permeable-Phenotype (%) [9]: 1%
Population Mitochondria Different-Phenotype (%) [9]: 5%
Population Mitotic Cells (%) [9]: 30%
Population Normal (%) [9]: 95%
Population Pyknosed Nuclei (%) [9]: 7%
Population Tubulin-Different-Phenotype (%) [9]: 29%
Total Cell Count [9]: 134
Population Apoptotic (%) [10]: 33%
Population Fragmented Nuclei (%) [10]: 41%
Population Healthy Nuclei (%) [10]: 44%
Population Hoechst High Intensity Objects (%) [10]: 3%
Population Membrane Permeable-Phenotype (%) [10]: 23%
Population Mitochondria Different-Phenotype (%) [10]: 14%
Population Mitotic Cells (%) [10]: 66%
Population Normal (%) [10]: 96%
Population Pyknosed Nuclei (%) [10]: 14%
Population Tubulin-Different-Phenotype (%) [10]: 60%
Total Cell Count [10]: 129
Population Apoptotic (%) [11]: 66%
Population Fragmented Nuclei (%) [11]: 19%
Population Healthy Nuclei (%) [11]: 65%
Population Hoechst High Intensity Objects (%) [11]: 2%
Population Membrane Permeable-Phenotype (%) [11]: 1%
Population Mitochondria Different-Phenotype (%) [11]: 5%
Population Mitotic Cells (%) [11]: 33%
Population Normal (%) [11]: 97%
Population Pyknosed Nuclei (%) [11]: 14%
Population Tubulin-Different-Phenotype (%) [11]: 41%
Total Cell Count [11]: 168
Population Apoptotic (%) [12]: 60%
Population Fragmented Nuclei (%) [12]: 40%
Population Healthy Nuclei (%) [12]: 46%
Population Hoechst High Intensity Objects (%) [12]: 6%
Population Membrane Permeable-Phenotype (%) [12]: 6%
Population Mitochondria Different-Phenotype (%) [12]: 7%
Population Mitotic Cells (%) [12]: 40%
Population Normal (%) [12]: 93%
Population Pyknosed Nuclei (%) [12]: 13%
Population Tubulin-Different-Phenotype (%) [12]: 60%
Total Cell Count [12]: 193

Cl.Cl.OCCOCCN1CCN(C(c2ccccc2)c2ccc(Cl)cc2)CC1 (stereo unspecified) [HYDROXYZINE HYDROCHLORIDE]
Population Apoptotic (%) [1]: 43%
Population Fragmented Nuclei (%) [1]: 11%
Population Healthy Nuclei (%) [1]: 75%
Population Hoechst High Intensity Objects (%) [1]: 1%
Population Membrane Permeable-Phenotype (%) [1]: 0%
Population Mitochondria Different-Phenotype (%) [1]: 4%
Population Mitotic Cells (%) [1]: 56%
Population Normal (%) [1]: 98%
Population Pyknosed Nuclei (%) [1]: 13%
Population Tubulin-Different-Phenotype (%) [1]: 25%
Total Cell Count [1]: 177
Population Apoptotic (%) [2]: 51%
Population Fragmented Nuclei (%) [2]: 22%
Population Healthy Nuclei (%) [2]: 57%
Population Hoechst High Intensity Objects (%) [2]: 7%
Population Membrane Permeable-Phenotype (%) [2]: 8%
Population Mitochondria Different-Phenotype (%) [2]: 6%
Population Mitotic Cells (%) [2]: 48%
Population Normal (%) [2]: 92%
Population Pyknosed Nuclei (%) [2]: 20%
Population Tubulin-Different-Phenotype (%) [2]: 46%
Total Cell Count [2]: 155
Population Apoptotic (%) [3]: 47%
Population Fragmented Nuclei (%) [3]: 27%
Population Healthy Nuclei (%) [3]: 58%
Population Hoechst High Intensity Objects (%) [3]: 2%
Population Membrane Permeable-Phenotype (%) [3]: 0%
Population Mitochondria Different-Phenotype (%) [3]: 14%
Population Mitotic Cells (%) [3]: 52%
Population Normal (%) [3]: 97%
Population Pyknosed Nuclei (%) [3]: 14%
Population Tubulin-Different-Phenotype (%) [3]: 45%
Total Cell Count [3]: 247
Population Apoptotic (%) [4]: 40%
Population Fragmented Nuclei (%) [4]: 19%
Population Healthy Nuclei (%) [4]: 47%
Population Hoechst High Intensity Objects (%) [4]: 7%
Population Membrane Permeable-Phenotype (%) [4]: 7%
Population Mitochondria Different-Phenotype (%) [4]: 6%
Population Mitotic Cells (%) [4]: 59%
Population Normal (%) [4]: 92%
Population Pyknosed Nuclei (%) [4]: 32%
Population Tubulin-Different-Phenotype (%) [4]: 58%
Total Cell Count [4]: 178
Population Apoptotic (%) [5]: 30%
Population Fragmented Nuclei (%) [5]: 9%
Population Healthy Nuclei (%) [5]: 78%
Population Hoechst High Intensity Objects (%) [5]: 1%
Population Membrane Permeable-Phenotype (%) [5]: 2%
Population Mitochondria Different-Phenotype (%) [5]: 6%
Population Mitotic Cells (%) [5]: 70%
Population Normal (%) [5]: 98%
Population Pyknosed Nuclei (%) [5]: 12%
Population Tubulin-Different-Phenotype (%) [5]: 30%
Total Cell Count [5]: 163
Population Apoptotic (%) [6]: 44%
Population Fragmented Nuclei (%) [6]: 26%
Population Healthy Nuclei (%) [6]: 54%
Population Hoechst High Intensity Objects (%) [6]: 5%
Population Membrane Permeable-Phenotype (%) [6]: 5%
Population Mitochondria Different-Phenotype (%) [6]: 3%
Population Mitotic Cells (%) [6]: 55%
Population Normal (%) [6]: 94%
Population Pyknosed Nuclei (%) [6]: 18%
Population Tubulin-Different-Phenotype (%) [6]: 47%
Total Cell Count [6]: 154
Population Apoptotic (%) [7]: 51%
Population Fragmented Nuclei (%) [7]: 28%
Population Healthy Nuclei (%) [7]: 62%
Population Hoechst High Intensity Objects (%) [7]: 1%
Population Membrane Permeable-Phenotype (%) [7]: 1%
Population Mitochondria Different-Phenotype (%) [7]: 10%
Population Mitotic Cells (%) [7]: 48%
Population Normal (%) [7]: 98%
Population Pyknosed Nuclei (%) [7]: 9%
Population Tubulin-Different-Phenotype (%) [7]: 47%
Total Cell Count [7]: 284
Population Apoptotic (%) [8]: 36%
Population Fragmented Nuclei (%) [8]: 29%
Population Healthy Nuclei (%) [8]: 50%
Population Hoechst High Intensity Objects (%) [8]: 9%
Population Membrane Permeable-Phenotype (%) [8]: 6%
Population Mitochondria Different-Phenotype (%) [8]: 6%
Population Mitotic Cells (%) [8]: 63%
Population Normal (%) [8]: 90%
Population Pyknosed Nuclei (%) [8]: 20%
Population Tubulin-Different-Phenotype (%) [8]: 66%
Total Cell Count [8]: 198
Population Apoptotic (%) [9]: 60%
Population Fragmented Nuclei (%) [9]: 17%
Population Healthy Nuclei (%) [9]: 68%
Population Hoechst High Intensity Objects (%) [9]: 4%
Population Membrane Permeable-Phenotype (%) [9]: 0%
Population Mitochondria Different-Phenotype (%) [9]: 3%
Population Mitotic Cells (%) [9]: 39%
Population Normal (%) [9]: 95%
Population Pyknosed Nuclei (%) [9]: 13%
Population Tubulin-Different-Phenotype (%) [9]: 31%
Total Cell Count [9]: 175
Population Apoptotic (%) [10]: 42%
Population Fragmented Nuclei (%) [10]: 34%
Population Healthy Nuclei (%) [10]: 56%
Population Hoechst High Intensity Objects (%) [10]: 3%
Population Membrane Permeable-Phenotype (%) [10]: 2%
Population Mitochondria Different-Phenotype (%) [10]: 5%
Population Mitotic Cells (%) [10]: 57%
Population Normal (%) [10]: 96%
Population Pyknosed Nuclei (%) [10]: 9%
Population Tubulin-Different-Phenotype (%) [10]: 44%
Total Cell Count [10]: 155
Population Apoptotic (%) [11]: 80%
Population Fragmented Nuclei (%) [11]: 22%
Population Healthy Nuclei (%) [11]: 69%
Population Hoechst High Intensity Objects (%) [11]: 4%
Population Membrane Permeable-Phenotype (%) [11]: 0%
Population Mitochondria Different-Phenotype (%) [11]: 7%
Population Mitotic Cells (%) [11]: 19%
Population Normal (%) [11]: 95%
Population Pyknosed Nuclei (%) [11]: 8%
Population Tubulin-Different-Phenotype (%) [11]: 62%
Total Cell Count [11]: 272
Population Apoptotic (%) [12]: 37%
Population Fragmented Nuclei (%) [12]: 36%
Population Healthy Nuclei (%) [12]: 47%
Population Hoechst High Intensity Objects (%) [12]: 6%
Population Membrane Permeable-Phenotype (%) [12]: 11%
Population Mitochondria Different-Phenotype (%) [12]: 2%
Population Mitotic Cells (%) [12]: 62%
Population Normal (%) [12]: 94%
Population Pyknosed Nuclei (%) [12]: 15%
Population Tubulin-Different-Phenotype (%) [12]: 57%
Total Cell Count [12]: 200
